{"source": "paper PMC4739781", "about": "(Journal of materials chemistry. B, Materials for biology …, 2015)", "key": {"[1]": {"test": "Ru complex release from PEG-ASP CNAs by dialysis under sink conditions", "assay_type": "physicochemical", "details": "for Release (%) in the primary phase: two-phase fit", "summary_of_the_method": "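Triplicate dialysis under sink conditions. Loaded CNAs at 100 μg/mL complex in diH2O, either irradiated 3 hrs (200 W, λ>400 nm, 120 J/cm²) or kept dark, in 10,000 MWCO cassettes. Dialysed at 37 °C in the dark against 5 L PBS or 10 mM phosphate buffer without NaCl (pH 6.0 or 7.4). Free complex served as control. Cassette contents were sampled over 0–48 hrs and read by MLCT-peak absorbance. Data were fitted by one-phase exponential regression, or two-phase where that fit better.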"}, "[2]": {"test": "log P by shake flask method", "assay_type": "physicochemical", "details": "Dark (protected from light)", "summary_of_the_method": "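Shake flask method in triplicate, using n-octanol and diH2O mutually pre-saturated (4:1 mixtures, 24 hrs). Protected from light, complex at 200 μM (100 μM for the less water-soluble one) in diH2O was mixed 1:1 with n-octanol (1 mL total). Samples were shaken 10 min and centrifuged at 17,000 × g for 30 sec. Both phases were read by absorbance at the MLCT peak. Photoactivated samples were first irradiated 30 min (20 J/cm², λ>400 nm filter).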"}, "[3]": {"test": "Ru complex photoactivation", "assay_type": "physicochemical", "details": "after 30 min irradiation (200 W, λ>400 nm)", "summary_of_the_method": "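Free or CNA-loaded complex in PBS, in a 1 cm quartz cuvette 18 in from a 200 W projector with λ>400 nm cutoff filter. UV/Vis absorbance change was recorded over irradiation time. Photoactivation t1/2 (time for half the spectral change) was obtained by non-linear exponential regression.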"}, "pUC19 plasmid DNA": {"biological_target": "pUC19 plasmid DNA", "test": "DNA agarose gel electrophoresis", "assay_type": "biochemical"}, "[4]": {"test_system": "A549 human lung adenocarcinoma cells", "test": "A549 cell cytotoxicity in the dark and after irradiation", "assay_type": "cell-based", "details": "for Phototoxicity Index, PI: ratio of the dark and light A549 EC50 values", "summary_of_the_method": "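A549 cells kept in DMEM with 10% FBS and 1% pen-strep at 37 °C, 5% CO2, below 70% confluence. Seeded at 1,500 cells/well in opti-MEM with 1% serum supreme and 1% pen-strep, then held 6 hrs. Free or CNA-loaded complex was added (0–300 μM or 0–20 μM) in the dark for 18 h. Cells were then irradiated (410 W projector, λ>400 nm filter, 30 sec pulses with 30 sec gaps, 5 min total) or kept dark, and held 72 hrs. Resazurin 73.3 μM for 4 hrs; fluorescence ex 560/em 590 nm; triplicate. PI is dark EC50 over light EC50.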"}, "A549 cells": {"test_system": "A549 cells", "test": "A549 cytotoxicity with exposure limited to 8 hrs, wash, then irradiation", "assay_type": "cell-based, human", "details": "irradiation λ>400 nm, 72 hrs", "summary_of_the_method": "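Free or CNA-entrapped complex was incubated with A549 cells for 8 hrs. Extracellular compound was washed off with fresh media. Cells were irradiated (λ>400 nm), incubated 72 hrs, and viability was read as in the standard assay: 73.3 μM resazurin for 4 hrs, fluorescence ex 560/em 590 nm.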"}, "[5]": {"test": "Ru complex loading in PEG-ASP CNAs by UV/Vis absorption at MLCT peak", "assay_type": "physicochemical", "details": "maximum theoretical loading 25 wt %", "summary_of_the_method": "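PEG-ASP(Na⁺) CNAs and Ru complex (theoretical maximum loading 25%) were dissolved in anhydrous DMSO and incubated overnight at room temperature, protected from light. Unbound complex was removed by dialysis (6,000–8,000 MWCO) against diH2O, changed twice daily for 3 days. The product was lyophilized. Loading was quantified by UV/Vis absorbance at each complex's MLCT peak.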"}, "[6]": {"details": "air-equilibrated D2O at room temperature; cited from earlier work"}, "[7]": {"details": "read-out: EC50 Dark, A549, protected from light, 72 hrs"}, "[8]": {"details": "read-out: EC50 Light, A549, 5 min light irradiation (λ>400 nm), 72 hrs"}}, "note": "Read-outs that look alike come from different tables or passages of the source.", "data": [{"smiles": "O.O.[Cl-].[Cl-].[Ru+2].c1ccc(-c2ccccn2)nc1.c1ccc(-c2ccccn2)nc1", "note": "[photoactivated 1, [Ru(bpy)2(H2O)2]Cl2]", "values": [{"measurement": "Release (%) from PEG-ASP CNAs", "setting": "[1]; Photoactivated, PBS (100 mM NaCl), pH 7.4, 37 °C", "value": 77.7, "unit": "%"}, {"measurement": "Release (%) from PEG-ASP CNAs", "setting": "[1]; Photoactivated, phosphate buffer 0 mM NaCl, pH 7.4, 37 °C", "value": 65.8, "unit": "%"}]}, {"smiles": "[Cl-].[Cl-].[Ru+2].c1ccc(-c2ccnc3c2ccc2c(-c4ccccc4)ccnc23)cc1.c1ccc(-c2ccnc3c2ccc2c(-c4ccccc4)ccnc23)cc1.c1ccc(-c2ccnc3c2ccc2c(-c4ccccc4)ccnc23)cc1", "note": "[compound 3, [Ru(dip)3]Cl2]", "values": [{"measurement": "log P", "setting": "[2]", "value": "1.80 ± 0.02"}, {"measurement": "Release (%) from PEG-ASP CNAs", "setting": "[1]; Dark, PBS (100 mM NaCl), pH 7.4, 37 °C", "value": 37.0, "unit": "%"}, {"measurement": "Release (%) from PEG-ASP CNAs (total)", "setting": "[1]; Dark, phosphate buffer 0 mM NaCl, pH 6.0, 37 °C", "value": 46.4, "unit": "%"}, {"measurement": "Release (%) in the primary phase", "setting": "[1]; Dark, phosphate buffer 0 mM NaCl, pH 6.0", "value": 45.0, "unit": "%"}, {"measurement": "Release (%) from PEG-ASP CNAs (total)", "setting": "[1]; Dark, phosphate buffer 0 mM NaCl, pH 7.4, 37 °C", "value": 51.9, "unit": "%"}, {"measurement": "Release (%) in the primary phase", "setting": "[1]; Dark, phosphate buffer 0 mM NaCl, pH 7.4", "value": 45.2, "unit": "%"}, {"measurement": "amount released from PEG-ASP CNAs after 18 hrs", "setting": "[1]; after 18 hrs, dark", "value": "approximately 20%"}, {"measurement": "photo-stability: change of UV/Vis absorbance spectrum", "setting": "[3]", "value": "did not change"}, {"measurement": "EC50", "setting": "pUC19 plasmid DNA; read-out: DNA interaction EC50 (DNA precipitation), protected from light, 40 μg/mL pUC19, 10 mM PB pH 7.4", "value": "31.3 to 62.5", "unit": "µM"}, {"measurement": "EC50", "setting": "pUC19 plasmid DNA; read-out: DNA interaction EC50 (single strand DNA breaks), after photoactivation (40 J/cm^2, λ>400 nm), 40 μg/mL pUC19", "value": "15.6 to 31.3", "unit": "µM"}, {"measurement": "Phototoxicity Index, PI", "setting": "[4]", "value": ">6"}, {"measurement": "EC50", "setting": "[4]; [7]", "value": "0.6 ± 1.1", "unit": "µM"}, {"measurement": "EC50", "setting": "[4]; [8]", "value": 0.1, "unit": "µM"}, {"measurement": "potency when cells were washed after an 8 hr exposure time", "setting": "A549 cells", "value": "remained potent"}, {"measurement": "loading efficiency in PEG-ASP CNAs", "setting": "[5]", "value": 88, "unit": "%"}, {"measurement": "weight % of Ru complex in loaded PEG-ASP CNAs", "setting": "[5]", "value": 22, "unit": "wt %"}, {"measurement": "singlet oxygen generation ΦΔ", "setting": "[6]", "value": 0.42}]}, {"smiles": "N.N.[Cl][Pt][Cl]", "note": "[cisplatin, reference compound]", "values": [{"measurement": "Phototoxicity Index, PI", "setting": "[4]", "value": 1}, {"measurement": "EC50", "setting": "[4]; [7]", "value": "2.5 ± 0.6", "unit": "µM"}, {"measurement": "EC50", "setting": "[4]; [8]", "value": "2.5 ± 0.6", "unit": "µM"}]}, {"smiles": "Cc1cccc(-c2cccc(C)n2)n1", "note": "[dmbpy, 6,6′-dimethyl-2,2′-bipyridine]", "values": [{"measurement": "EC50", "setting": "[4]; Homo sapiens, A549, read-out: EC50 (ejected ligand cytotoxicity)", "value": 80, "unit": "µM"}]}]}
